According to PubChem BioAssay:
Active and inactive are the calls of the source.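 The calls were made as follows, unless noted: active = fluorescence slope higher than the sample average by over 3 SD (cut at about -0.22 in these data, passing the limit was not always enough); inactive = the rest.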

Columns and labels:
[1] = inhibitors of TNFa-induced NFkB p65 translocation, primary screen, imaging, HUVEC, MLSMR starter and 10KST1 sets (AID 438;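 active = inhibition above 20% together with a positive visual image hit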;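 also: compound added about 3h40 before a 20 min TNFalpha stimulation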;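 as to inhibition: signal is the nuclear over cytoplasmic p65 intensity ratio per well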); conditions: HUVEC TNFa-induced p65 nuclear translocation; cell count: measured here: nuclei count (cytotoxicity indicator), at 2.08 µM; inhibition: at 2 µM, stronger effect = higher value, 0% TNFa-plus-vehicle, 100% no-TNFa wells
[2] = reduction of polyQ htt aggregates in cells – imaging, exon1htt(103Q)mCFP cells, high-content imaging, primary screen (AID 483;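 active = visual image review flags a hit and inhibition of aggregation exceeds 20%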;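 also: compound exposure lasted 3 days before fixation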;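 as to nuclei count: percent of the per-plate median nuclei count of sample wells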); conditions: exon1htt(103Q)mCFP cell line, aggregate imaging, at 2 µM; inhibition of aggregation: stronger effect = higher value; nuclei count: measured here: cell count, toxicity
[3] = endothelial E-selectin expression blockers – imaging, HUVEC, immunofluorescence, MLSMR starter and 10KST1 sets, primary screen (AID 487;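 active = visually confirmed hit in the image check and inhibition above 20%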;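 as to inhibition: signal is fraction of cell area covered by stained E-selectin grains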;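 as to nuclei count: 100% = median nuclei count of all wells on the same plate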); conditions: HUVEC TNFalpha-induced E-selectin immunofluorescence imaging, at 2 µM; inhibition: stronger effect = higher value; nuclei count: measured here: cell number, toxicity
[4] = molecular target: Voltage-gated potassium channel subunit beta-2 (Rattus norvegicus) (UniProt P62483); experiment: inhibitors of rat Kvbeta2 reductase activity – biochemical, NADPH fluorescence, primary screen (AID 622); conditions: recombinant KvBeta, 4-cyanobenzaldehyde reduction, at 10 µM, stronger effect = higher value;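 also: slope of raw intensity against log time taken from 70 to 1610 s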
[5] = molecular target: Voltage-gated potassium channel subunit beta-2 (Rattus norvegicus) (UniProt P62483); experiment: enhancers of rat Kvbeta2 NADPH turnover – biochemical, NADPH fluorescence, primary screen (AID 623;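 active = NADPH fluorescence slope more negative than the mean of all samples by about 3 SD, 99.7% confidence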;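 also: fluorescence intensity change per second fitted from 20 to 320 s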); conditions: Recombinant KvBeta, NADPH fluorescence decrease slope, 10 min; at 10 µM; stronger effect = lower value
[6] = molecular target: Muscarinic acetylcholine receptor M4 (Homo sapiens) (UniProt P08173); experiment: M4-linked GIRK flux change, two-sided – cell-based, HEK293 M4/GIRK, thallium flux, BTC-AM, M4 allosteric agonist project, primary screen (AID 625;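 active = fluorescence slope after compound addition differing from the mean of all tested samples at 99.7% confidence, mostly higher but some lower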;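 also: thallium influx through GIRK channels coupled to M4 in HEK293 cells with BTC-AM dye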); conditions: at 10 µM, actives lie on both sides
Outline: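 System: HEK293 cells with M4 receptor and GIRK channels | Incubation: Cells overnight at 37 °C, BTC-AM loading 1 h, reads 2 min total | Technique: Kinetic BTC-AM fluorescence sampled at 1 Hz, 10 s pre-addition baseline | Measure: Post-addition slope, 15–24 s, of baseline-normalized fluorescence | Control set: Carbachol positive, DMSO negative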

[7] = blockers of RIG-like receptor reporter activation – cell-based, Sendai virus stimulus, luciferase, 10K MLSCN set, TLR/RLR signaling modifier project, primary screen (AID 602276;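 active = inhibition at or above 50% at 10 µM; inactive = inhibition below 50%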;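 also: firefly luciferase from ISG56 promoter only with Renilla not read in this screen; 0% = Sendai virus plus DMSO and 100% = medium plus DMSO without virus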); conditions: HEK293 RL24 IRF3 luciferase reporter, at 10 µM, stronger effect = higher value
[8] = TLR3 IRF3 reporter activation blockers – cell-based, poly I:C stimulus, luciferase, 10K MLSCN set, primary screen (AID 602277;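 active = inhibition of the reporter signal at or above 50%; inactive = inhibition below 50%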); conditions: HEK293-TLR3 RL24 IRF3 luciferase reporter, at 10 µM, stronger effect = higher value

Chain of Voltage-gated potassium channel subunit beta-2 (Rattus norvegicus) (P62483 whole entry, looked up): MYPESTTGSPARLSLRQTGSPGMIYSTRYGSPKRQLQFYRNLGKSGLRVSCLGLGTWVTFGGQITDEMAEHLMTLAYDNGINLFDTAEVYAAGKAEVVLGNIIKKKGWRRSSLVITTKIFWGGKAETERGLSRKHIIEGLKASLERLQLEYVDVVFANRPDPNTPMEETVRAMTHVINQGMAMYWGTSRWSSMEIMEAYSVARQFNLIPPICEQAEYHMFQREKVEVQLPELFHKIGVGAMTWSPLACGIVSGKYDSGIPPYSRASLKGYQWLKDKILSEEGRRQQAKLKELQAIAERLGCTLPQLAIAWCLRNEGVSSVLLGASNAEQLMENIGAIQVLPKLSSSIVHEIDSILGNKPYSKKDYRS
Chain of Muscarinic acetylcholine receptor M4 (Homo sapiens) (P08173 whole entry, looked up): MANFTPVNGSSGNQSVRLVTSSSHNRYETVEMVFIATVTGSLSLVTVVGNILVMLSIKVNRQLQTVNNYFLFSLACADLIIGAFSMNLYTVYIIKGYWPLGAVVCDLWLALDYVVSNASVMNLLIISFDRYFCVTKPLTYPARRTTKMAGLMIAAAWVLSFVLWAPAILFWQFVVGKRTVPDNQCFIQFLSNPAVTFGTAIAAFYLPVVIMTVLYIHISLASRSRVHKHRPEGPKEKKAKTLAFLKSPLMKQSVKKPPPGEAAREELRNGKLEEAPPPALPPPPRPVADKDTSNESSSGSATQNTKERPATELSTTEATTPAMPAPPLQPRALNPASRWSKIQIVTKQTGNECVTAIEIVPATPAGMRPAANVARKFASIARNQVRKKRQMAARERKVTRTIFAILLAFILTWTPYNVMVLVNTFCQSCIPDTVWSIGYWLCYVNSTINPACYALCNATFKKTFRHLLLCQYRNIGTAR

| SMILES | cell count [1] | inhibition [1] | inhibition of aggregation [2] | nuclei count [2] | inhibition [3] | nuclei count [3] | fluorescence slope [4] | NADPH fluorescence slope [5] | fluorescence slope [6] | inhibition [7] | inhibition [8] |
| --- | --- | --- | --- | --- | --- | --- | --- | --- | --- | --- | --- |
| Cc1nc2sc(C(c3cccc(F)c3)N3CCN(C(=O)c4ccco4)CC3)c(O)n2n1 (stereo not drawn) | 228 | -2.8% (inactive) | -3.1% (inactive) | 106% | -7% (inactive) | 112% | -0.306 (inactive) | -1.4e-05 (inactive) | 0.00489 (inactive) | -14.2% (inactive) | -22.6% (inactive) |
| Cc1ccc2c(c1)-c1cc(C)nn1C(c1ccc3c(c1)OCO3)N2 (stereo not drawn) | 651 | 4.2% (inactive) | 16% (inactive) | 99.1% | -7.1% (inactive) | 130% | -0.568 (inactive) | -2.2e-05 (inactive) | 0.00558 (inactive) | -4.39% (inactive) | -18.6% (inactive) |
| COc1ccc(N(CC(=O)N2CCN(Cc3ccc4c(c3)OCO4)CC2)S(C)(=O)=O)cc1OC | 359 | 5% (inactive) | 2.1% (inactive) | 120% | -52.6% (inactive) | 112% | -0.538 (inactive) | -1.7e-05 (inactive) | 0.00506 (inactive) | 21.2% (inactive) | 20.2% (inactive) |
| CC(C)[C@H](NC(=O)OC(C)(C)C)c1nnc(S(=O)(=O)Cc2c(F)cccc2Cl)o1 | 570 | 10.7% (inactive) | -0.1% (inactive) | 89.7% | 36.5% (inactive) | 101% | -0.521 (inactive) | -0.000188 (inactive) | 0.00242 (inactive) | 32.2% (inactive) | 21.7% (inactive) |
| COc1ccc(Cn2nnnc2C(c2ccncc2)N2CCOCC2)cc1 (stereo not drawn) | 543 | 0.5% (inactive) | -5.2% (inactive) | 90.8% | -90.6% (inactive) | 119% | -0.608 (inactive) | -1.7e-05 (inactive) | 0.00759 (inactive) | 7.51% (inactive) | 9.52% (inactive) |
| CC(=O)Nc1cccc(NC(=O)CSc2nnnn2C(C)C)c1 | 638 | 1.6% (inactive) | 13.7% (inactive) | 62.3% | -46.4% (inactive) | 120% | -0.436 (inactive) | -2.6e-05 (inactive) | 0.00495 (inactive) | 12.9% (inactive) | 12.5% (inactive) |
| CC1CCN(C(=O)C2CCN(S(=O)(=O)c3cnc[nH]3)CC2)CC1 | 464 | 2.5% (inactive) | 22% (inactive) | 90.5% | -170% (inactive) | 116% | -0.553 (inactive) | -1.4e-05 (inactive) | 0.00577 (inactive) | 15.5% (inactive) | 19.2% (inactive) |
| O=C(Cn1nnc(-c2ccncc2)n1)Nc1ccc2c(c1)CCC2 | 674 | -8.6% (inactive) | 5% (inactive) | 89.1% | -115% (inactive) | 140% | -0.465 (inactive) | -6.3e-05 (inactive) | 0.00619 (inactive) | -0.547% (inactive) | -23.3% (inactive) |
| CC1(C)CC(=O)c2cc(OCC(=O)N3CCN(c4ccccc4F)CC3)ccc2O1 | 550 | -19.1% (inactive) | -3.9% (inactive) | 94.6% | -101% (inactive) | 118% | -0.288 (inactive) | -5.4e-06 (inactive) | 0.00419 (inactive) | 19.9% (inactive) | 0.776% (inactive) |
| Cc1cc(SCC(N)=O)nc(SCC(=O)c2ccccc2)n1 | 584 | -3.3% (inactive) | -8.2% (inactive) | 105% | 16.8% (inactive) | 91.6% | -0.585 (inactive) | -5.2e-05 (inactive) | 0.00307 (inactive) | 10.5% (inactive) | 21% (inactive) |
| COc1cccc(-n2c(C)nc3c(cnn3-c3ccc(Cl)cc3)c2=O)c1 | 238 | -6.4% (inactive) | -13.4% (inactive) | 94.3% | -14.1% (inactive) | 114% | -0.553 (inactive) | 7.6e-06 (inactive) | 0.00702 (inactive) | -4.02% (inactive) | 4.48% (inactive) |
| CC1CC(C)CN(CCCNC(=O)COc2cc(=O)n(C)c3ccccc23)C1 (stereo not drawn) | 347 | 3.3% (inactive) | -17.3% (inactive) | 99% | -10.4% (inactive) | 122% | -0.408 (inactive) | -7e-05 (inactive) | 0.00505 (inactive) | 11.3% (inactive) | 36.3% (inactive) |
| COc1ccccc1-n1cnnc1SCC(=O)c1ccc[nH]1 | 544 | 6.1% (inactive) | 6.1% (inactive) | 96.8% | 17.5% (inactive) | 77.8% | -0.532 (inactive) | -4.3e-05 (inactive) | 0.00668 (inactive) | 9.86% (inactive) | 10.8% (inactive) |
